# Screening results: PubChem BioAssay, several laboratories
# CHOP UPR activ – activators of apoptotic CHOP UPR arm, primary screen, cell-based, CHO-CHOP luciferase reporter, luminescence, uHTS. activation, % at 10 µM. UPR activation; percent of tunicamycin response over DMSO baseline. hit rate 0.34% among 330,000;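 active = at 10 µM dose, activation of 40% or more, normalized to positive control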;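 note: 100% = tunicamycin at 10 µg/mL and 0% = DMSO alone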
#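 Assay system: CHO-CHOP cells, stable luciferase reporter of PERK-eIF2a-CHOP signalling / Buffer or medium: F12 plus 10% serum / Compound dosing: one dose, 10 µM in 0.5% DMSO / Times: 6 h compound treatment, 37 °C / Technique: luciferase luminescence / Read-out: % reporter activation, DMSO baseline versus tunicamycin full activation / Benchmarks: tunicamycin and DMSO controls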
# CSC inhib – cancer stem cell viability inhibitors, primary screen, luminescence; hit rate 1.1% among 300,000; cancer stem cell-like cells viability; inhibition, % at 7.5 µM; in the data active = inhibition above about 75%; tested in HMLE shEcad cells
# XBP1 UPR activ – activators of adaptive XBP1 UPR arm, primary screen, cell-based, CHO-XBP1 luciferase reporter, luminescence, uHTS; hit rate 0.33% among 330,000; IRE1-XBP1 UPR activation; percent of tunicamycin response, DMSO as zero; AID 463104, 2010; activation, % at 20 µM;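 active = versus positive control, 20 µM dose yields 30% or more activation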;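 note: 100% = tunicamycin at 10 µg/mL and 0% = DMSO only wells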
#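 Signal: luciferase luminescence; Assay system: CHO-XBP1 luciferase reporter cells; Amount: one thousand reporter cells per well; Dosing: 20 µM single concentration, DMSO 1%; Benchmarks: high control tunicamycin 10 µg/mL final, low control DMSO vehicle only; Schedule: 6 h compound exposure at 37 °C, 5% CO2; Evaluation: percent activation relative to tunicamycin reference.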
# Mdm2 MdmX PPI – inhibitors of human Mdm2-MdmX association, primary screen, cell-based, luminescence, split luciferase, SaOS-2, uHTS; Protein Mdm4 (Homo sapiens) + E3 ubiquitin-protein ligase Mdm2 (Homo sapiens), …; SaOS-2 split-luciferase Mdm2/MdmX complementation; inhibition, % at 8 µM; hit rate 3% among 330,000;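 active = inhibition of at least 50% at 8 µM in the primary screen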
# Beta apoptosis – inhibitors of cytokine-induced beta cell apoptosis, primary screen, luminescence. INS-1E cytokine-induced death, ATP luminescence, 48 h; percent of positive-control rescue, neutral wells zero. protection from apoptosis, % (no concentration beside the values). hit rate 0.8% among 300,000. AID 435005, 2010;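 active = Every replicate reaches about 75%, or at least half do and their mean reaches it too, limit read from the data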;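 note: 0% = cytokine-treated negative control wells and 100% = positive control rescue; higher means more ATP so stronger rescue from cytokine killing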
# SKKanGAS inh – S. pyogenes SKKanGAS growth inhibitors in kanamycin, primary screen, streptokinase expression inhibitor project, SKKanGAS strain, BacTiter-Glo luminescence; inhibition, % at 7.5 µM; AID 1662, 2009; 6 h; hit rate 1.3% among 300,000;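 active = mean replicate score, as percent of positive control median, at least 50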;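 note: strain carries kanamycin resistance gene driven by streptokinase promoter and grows in 40 µg/ml kanamycin; loss of luminescence reflects streptokinase promoter inhibition or plain growth inhibition; 0% = median of DMSO wells and 100% = positive control at its reference dose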
# * hit, by the source's call; . = not tested or not shown. Sampled rows, rich in hits. Any-hit rate of the full collection: about 4.8%.
SMILES,CHOP UPR activ,CSC inhib,XBP1 UPR activ,Mdm2 MdmX PPI,Beta apoptosis,SKKanGAS inh
CCOC(=O)C1=C(COC(=O)/C=C/c2ccc(SC)cc2)NC(=O)NC1C (stereo not given),-1.0,-3.6,5.0,22.3,-0.1,1.6
CSc1ncc(CN2CCc3c([nH]c4ccccc34)C2C(C)(C)C)cn1 (stereo not given),-2.4,-14.2,1.7,9.8,.,51.5*
COC(=O)c1ccc(NC(=O)CSc2nnc(-c3cccnc3)o2)cc1,2.6,0.8,0.8,0.6,-2.7,-17.0
CCn1c(=O)cc(SCC(=O)NCc2ccc(C)cc2)c2ccccc21,-1.2,28.1,-1.5,32.1,3.2,-2.7
O=C(Nc1ccc(N2CCOCC2)nc1)c1cccs1,1.9,0.5,0.5,-7.2,-7.9,-2.3
O=C(COc1ccccc1)Nc1nnc(-c2ccc3c(c2)CCCC3)o1,3.7,4.6,1.7,-36.2,-4.9,88.6*
CCCCOc1cc(NCc2ccccc2)c2ncn(C(C)C)c2c1,-0.9,.,-0.6,47.0,79.5*,.
CC(C)(C)c1ccc(OCC(=O)NNC(=S)NC(=O)c2ccco2)c(Br)c1,-0.9,-10.1,-1.2,41.8,13.2,118.5*
COc1cc(-c2noc(C)c2/C=C/c2ccc(C(=O)O)cc2)cc(OC)c1OC,1.7,42.2,3.6,-29.1,-4.8,17.8
COc1cc(C(=O)O/N=C2/C=C(C)C(=O)C=C2C)cc(OC)c1OC,95.9*,2.5,-5.0,21.2,-5.2,.
CC(=O)Nc1ccc(OCC(O)CN2CCN(c3ccc(C)c(Cl)c3)CC2)cc1 (stereo not given),-1.8,119.8*,2.1,0.4,12.2,0.2
O=C(N/N=C/c1ccncc1)c1cc2c(ccc3ccccc32)o1,-0.5,1.6,-2.6,14.0,4.5,6.0
COc1ccc2[nH]c(C)cc(=O)c2c1,-3.4,-1.2,1.0,16.8,-1.0,-5.3
O=C(N/N=C/c1ccc(OC2CSC2)cc1)c1ccccc1,0.7,88.5*,-0.7,-33.4,6.0,-7.3
O=C(OCc1csc(Nc2ccccc2)n1)c1ccc(Cl)cc1,-1.4,.,-1.7,-16.0,-9.2,54.8*
COc1cccc(OCCCn2cc(/C=C3/C(=N)N4C=C(C)SC4=NC3=O)c3ccccc32)c1,1.5,13.4,1.4,47.9,6.6,21.3
Cc1ncc(CO)c(/C=N/NC(=O)c2cc(Br)ccc2O)c1O,-0.5,13.0,-3.4,14.2,-6.3,92.4*
N#Cc1ccccc1OCC(=O)NCC(c1ccc(F)cc1)N1CCOCC1 (stereo not given),-1.0,.,-0.8,8.1,.,.
CCOc1ccccc1C(=O)NCC(=O)N1CCN(Cc2ccc3c(c2)OCO3)CC1,-0.1,.,-2.1,-3.3,17.1,.
CCOc1ccc(Cl)cc1S(=O)(=O)n1cnc2ccccc21,-2.2,58.5,2.2,37.3,2.0,1.5
COc1ccc(N2CCN(S(=O)(=O)c3ccc(-c4cc(C)no4)s3)CC2)cc1,0.1,-9.6,-5.1,9.0,-3.2,-1.7
COc1ccc(-c2sc3ccc(N4CCOCC4)cc3c2C#CC(C)(C)O)cc1,1.5,87.1*,1.8,42.0,-6.4,.
O=C1/C(=C\c2cc(Cl)c(O)c(Cl)c2)SC(=S)N1Cc1ccccc1,.,103.5*,.,.,8.6,89.6*
COc1cc(/C=N/NC(=O)c2cccnc2)ccc1OC(=O)c1cc(OC)c(OC)c(OC)c1,3.4,.,11.6,21.2,109.1*,3.5
Cc1ccc(S(=O)(=O)NCCOc2cc(C)ccc2C)cc1,0.7,0.6,-2.7,17.7,-2.8,-3.2
SMILES,CHOP UPR activ,CSC inhib,XBP1 UPR activ,Mdm2 MdmX PPI,Beta apoptosis,SKKanGAS inh
Cc1ccc(NC(=S)c2nc3ccccc3[nH]2)cc1,10.0,52.8,-2.4,-54.6,53.6,93.1*
CCOC(=O)c1cnc(Nc2nc3ccccc3o2)nc1CSc1ncccn1,-0.6,-0.3,1.8,18.4,17.0,-2.5
CCCOc1ccc(-c2nc(OC)c3ccccc3n2)cc1,5.7,25.9,3.7,18.9,5.9,56.2*
COc1ccccc1Nc1nc(N)nc(CN2CCN(c3ccccc3F)CC2)n1,-0.4,-12.3,0.9,-13.0,-1.0,62.4*
CN(Cc1ccccc1C#N)S(=O)(=O)c1cccs1,0.1,-5.5,2.7,-2.4,.,0.9
COc1cc(C(=O)OC2CC3CCC2(C)C3(C)C)ccc1OC(C)=O (stereo not given),2.7,81.3*,1.8,-5.4,.,9.5
COc1cccc(C(=O)/C=C/c2ccc(N3CCCCC3)c([N+](=O)[O-])c2)c1,4.7,85.9*,-2.8,11.0,-2.0,29.6
Cc1nnc(SCC2=C(C(=O)O)N3C(=O)C(NC(=O)Cn4cnnn4)C3SC2)s1 (stereo not given),-2.2,-9.2,-7.1,-3.5,.,106.1*
CCOC(=O)C1CCCN(C(=O)CN2C(=O)NC(C)(c3ccc4ccccc4c3)C2=O)C1 (stereo not given),-0.3,-7.8,0.7,24.0,-6.1,-2.9
COc1cccc(C(=O)NNS(=O)(=O)c2ccc(C)cc2)c1,-0.1,-10.1,-3.1,24.5,5.5,-2.2
NS(=O)(=O)c1cccc(NC(=O)COC(=O)c2cc(-c3ccc(Cl)cc3)nc3ccccc23)c1,-1.0,17.1,3.0,-22.6,1.5,91.2*
O=C(CSc1nnc(Cn2nnc3ccccc32)o1)N(Cc1ccc(Cl)cc1)c1ccccc1,5.4,15.5,-1.9,17.3,99.1*,7.6
COc1ccc(N(C(=O)c2ccncc2)S(=O)(=O)c2ccc3c4c(cccc24)C(=O)N3C)cc1,1.0,-7.0,-5.9,31.9,-5.1,.
Cc1nn(C)cc1C(=O)Nc1cc(Oc2ccc(Cl)cc2)cc([N+](=O)[O-])c1,-2.9,-0.7,-0.3,21.3,4.7,-8.4
Cc1ccccc1OCC(=O)NNC(=S)NC(=O)c1ccco1,-0.1,.,-0.5,8.4,6.2,114.6*
CC(=O)c1cccc(S(=O)(=O)N2CCCC(c3nc4c(nnn4Cc4ccccc4Cl)c(=O)[nH]3)C2)c1 (stereo not given),-0.2,.,-4.7,22.0,.,20.7
O=C(Nc1ccccc1OC(F)F)c1cccc(S(=O)(=O)N2CCCC2)c1,-1.3,13.3,-1.0,3.4,-2.2,-8.5
O=C(CSC1=NCCS1)Nc1ccnc2ccccc12,2.1,9.2,-1.1,2.8,104.4*,11.3
O=[N+]([O-])c1ccc(/C=N/Nc2ncccc2[N+](=O)[O-])s1,1.6,10.2,1.6,4.6,-37.7,11.9
CCOC(=O)C1=CN(Cc2ccco2)S(=O)(=O)N(CC)C1c1ccc(C(F)(F)F)cc1 (stereo not given),1.7,.,4.0,26.4,.,.
FC(F)(F)c1cccc(NC(=S)Nc2ccc(Cl)c(Cl)c2)c1,16.4,42.1,1.2,47.1,13.6,96.3*
